From ChEMBL document CHEMBL3826940, “Amphipathicity Determines Different Cytotoxic Mechanisms of Lysine- or Arginine-Rich Cationic Hydrophobic Peptides in Cancer Cells” (J Med Chem, 2016)

Test system: HeLa
Assay: Membranolytic activity in human HeLa cells expressing GFP after 5 mins by fluorescence leakage assay
Assay type: functional, cell-based
Outline: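 GFP-expressing HeLa cells (1 × 10^4/well, grown 24 h) were treated with peptides at various concentrations in PBS for 5 min. Supernatant was collected after centrifugation at 1000g and its fluorescence read at 485/535 nm. 1% Triton X-100 defined 100% leakage, and LC50 was calculated from three independent experiments.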

Compound | LC50 [µM]
CC(C)C[C@H](NC(=O)[C@H](CCCNC(=N)N)NC(=O)[C@H](CC(C)C)NC(=O)[C@H](CC(C)C)NC(=O)[C@H](CCCNC(=N)N)NC(=O)[C@H](CCCNC(=N)N)NC(=O)[C@H](CC(C)C)NC(=O)[C@H](CCCNC(=N)N)NC(=O)[C@H](CC(C)C)NC(=O)[C@H](CC(C)C)NC(=O)[C@H](CCCNC(=N)N)NC(=O)[C@H](CC(C)C)NC(=O)[C@H](CC(C)C)NC(=O)[C@H](CCCNC(=N)N)NC(=O)CNC(=O)CNC(=O)[C@@H](N)Cc1cnc[nH]1)C(N)=O | 25.9
H-HGGKLLKLLKKLLKLLK-NH2 | 3.6
H-HGGKLLKLLKLKKLLKL-NH2 | 38.8
H-HGGRLLRLLRRLLRLLR-NH2 | 3.9
